Assay results from the M2OR odorant receptor database.

The compounds below were run against UniProt Q9WVD9. Conditions: stereoisomer not certain.
Outline: (§1)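 Each receptor–molecule pair is labelled responsive or non-responsive (inactive) according to whether the original authors judged the measured signal statistically different from baseline. The data were taken from the main text and supplementary material of published papers and checked for typos and inconsistencies. Assay methods differed by source, with transient luciferase assays in mammalian cell lines being common.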

Chain of UniProt Q9WVD9 (Q9WVD9 as listed by the source): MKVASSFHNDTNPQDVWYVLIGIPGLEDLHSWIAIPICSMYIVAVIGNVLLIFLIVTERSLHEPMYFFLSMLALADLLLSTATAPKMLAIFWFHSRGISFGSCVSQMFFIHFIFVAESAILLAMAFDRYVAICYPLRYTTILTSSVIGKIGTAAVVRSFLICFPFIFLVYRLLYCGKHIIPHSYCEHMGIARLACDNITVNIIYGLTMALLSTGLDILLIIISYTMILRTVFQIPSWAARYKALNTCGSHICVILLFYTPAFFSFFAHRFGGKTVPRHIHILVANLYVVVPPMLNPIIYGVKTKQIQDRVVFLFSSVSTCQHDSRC

Odorant receptor agonist call, inactive:
CCCCCCCCCO, CCCCC(C)=O, CCOC(=O)C(C)C, CCCCCCCCC(=O)O, CC(=O)OCC=C(C)C, CCCCCC(=O)CC, CCCCCCCCCC(=O)[O-].[H+], CCCCCCCCS, C=CCOC(=O)CCCCCC, CCCCCCO, CCCCCCCCO, CCCCCCCCCCO, CCC(=O)C(=O)CC, CCCCCCCO, O=C1Cc2ccccc2O1, CCCCC(=O)O, CCCCCC=O, O=C(c1ccccc1)c1ccccc1

What follows are compounds tested against T1, UniProt Q9WVN5. Conditions: stereoisomer not certain.
T1 sequence (whole entry): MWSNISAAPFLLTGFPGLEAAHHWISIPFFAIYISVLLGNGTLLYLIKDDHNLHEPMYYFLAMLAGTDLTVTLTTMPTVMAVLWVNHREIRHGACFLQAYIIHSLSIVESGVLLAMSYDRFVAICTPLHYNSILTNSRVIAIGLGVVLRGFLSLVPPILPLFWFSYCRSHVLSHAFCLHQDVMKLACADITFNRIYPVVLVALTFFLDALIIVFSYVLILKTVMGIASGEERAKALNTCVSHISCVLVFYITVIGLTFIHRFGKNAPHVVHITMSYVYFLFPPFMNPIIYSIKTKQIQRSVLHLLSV
Outline: as §1

Odorant receptor agonist call, inactive:
CCCCCCCCCO, CCCCC(C)=O, CCOC(=O)C(C)C, CCCCCCCCC(=O)O, CC(=O)OCC=C(C)C, CCCCCC(=O)CC, CCCCCCCCCC(=O)[O-].[H+], CCCCCCCCS, C=CCOC(=O)CCCCCC, CCCCCCO, CCCCCCCCO, CCCCCCCCCCO, CCC(=O)C(=O)CC, CCCCCCCO, O=C(c1ccccc1)c1ccccc1

Odorant receptor agonist call, active:
O=C1Cc2ccccc2O1, CCCCC(=O)O, CCCCCC=O
